According to ChEMBL document CHEMBL1139414, “Conformationally constrained analogues of diacylglycerol. 29. Cells sort diacylglycerol-lactone chemical zip codes to produce diverse and selective biological activities” (J Med Chem, 2008):

Target: Protein kinase C alpha type (Mus musculus, UniProt P20444)
Test: Displacement of [3H]PDBu form mouse PKCalpha by scintillation counting
Summary of the method: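 Partially purified mouse PKCα; competition with [³H]PDBU. ID50 obtained by fitting a sigmoidal competition curve and converted to Ki = ID50/(1+L/Kd). Pure compounds tested at 6–7 concentrations; crude library compounds at a single 1 μM concentration. Triplicates per concentration, at least three experiments; mean ± SEM.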

SMILES | Ki [nM]
CC(C)C(=O)OCC1(CO)C/C(=C/c2ccc(F)c(Cl)c2)C(=O)O1 (configuration not stated) | 119
CC(C)(C)C(=O)OCC1(CO)C/C(=C/c2ccc(F)cc2)C(=O)O1 (racemic) | 88.4
CC(C)C(=O)OCC1(CO)C/C(=C/c2ccc(-c3ccc(C(F)(F)F)cc3)cc2)C(=O)O1 (racemic) | 34.8
CC(C)(C)C(=O)OCC1(CO)C/C(=C/c2ccc(Br)cc2)C(=O)O1 (racemic) | 26.1
CCCC(CCC)C(=O)OCC1(CO)C/C(=C/c2ccccc2C(F)(F)F)C(=O)O1 (racemic) | 29.6
CCCC(CCC)C(=O)OCC1(CO)C/C(=C/c2cccc(C(F)(F)F)c2)C(=O)O1 (racemic) | 15.5
CC(C)(C)C(=O)OCC1(CO)C/C(=C/c2ccc(Cl)c(F)c2)C(=O)O1 (racemic) | 36.7
CC(C)C(=O)OCC1(CO)C/C(=C/c2ccc(F)cc2)C(=O)O1 (racemic) | 273
CC(C)C(=O)OCC1(CO)C/C(=C/c2ccc(Br)cc2)C(=O)O1 (racemic) | 72.6
CC(C)(C)CC(=O)OCC1(CO)C/C(=C/c2ccc(Cl)cc2)C(=O)O1 (racemic) | 26.5
CC(C)(C)CC(=O)OCC1(CO)C/C(=C/c2ccc(Br)cc2)C(=O)O1 (racemic) | 50.2
CCCC(CCC)C(=O)OCC1(CO)C/C(=C/c2cc(C(F)(F)F)cc(C(F)(F)F)c2)C(=O)O1 (racemic) | 27.3
CC(C)(C)CC(=O)OCC1(CO)C/C(=C/c2ccc(OC(F)(F)F)cc2)C(=O)O1 (racemic) | 24.6
CC(C)(C)C(=O)OCC1(CO)C/C(=C/c2ccc(F)c(Br)c2)C(=O)O1 (racemic) | 19.3
CC(C)(C)CC(=O)OCC1(CO)C/C(=C/c2ccccc2C(F)(F)F)C(=O)O1 (racemic) | 41.4
CC(C)(C)CC(=O)OCC1(CO)C/C(=C/c2cc(C(F)(F)F)cc(C(F)(F)F)c2)C(=O)O1 (racemic) | 51.1
CC(C)C(=O)OCC1(CO)C/C(=C/c2ccc(C(F)(F)F)cc2)C(=O)O1 (racemic) | 78
CC(C)C(=O)OCC1(CO)C/C(=C/c2ccc(OC(F)(F)F)cc2)C(=O)O1 (racemic) | 54.7
CC(C)(C)CC(=O)OCC1(CO)C/C(=C/c2ccc(F)c(Cl)c2)C(=O)O1 (racemic) | 26.4
CC(C)(C)CC(=O)OCC1(CO)C/C(=C/c2ccc(Cl)c(F)c2)C(=O)O1 (racemic) | 45.1
CCCC(CCC)C(=O)OCC1(CO)C/C(=C/c2ccc(Br)cc2)C(=O)O1 (racemic) | 10.7

SMILES | Ki [nM]
CCCCC(CC)C(=O)OCC1(CO)C/C(=C/c2ccc(-c3ccc(C(F)(F)F)cc3)cc2)C(=O)O1 (racemic) | 27.4
CC(CC(=O)OCC1(CO)C/C(=C/c2ccc(F)cc2)C(=O)O1)CC(C)(C)C (racemic) | 16.8
CCCCC(CC)C(=O)OCC1(CO)C/C(=C/c2ccc(OC(F)(F)F)cc2)C(=O)O1 (racemic) | 15.2
CCCCC(CC)C(=O)OCC1(CO)C/C(=C/c2ccccc2C(F)(F)F)C(=O)O1 (racemic) | 22.8
CCCCC(CC)C(=O)OCC1(CO)C/C(=C/c2cc(C(F)(F)F)cc(C(F)(F)F)c2)C(=O)O1 (racemic) | 17.3
CC(CC(=O)OCC1(CO)C/C(=C/c2ccc(C(F)(F)F)cc2)C(=O)O1)CC(C)(C)C (racemic) | 18.4
CC(CC(=O)OCC1(CO)C/C(=C/c2ccc(-c3ccc(C(F)(F)F)cc3)cc2)C(=O)O1)CC(C)(C)C (racemic) | 49.7
CCCCC(CC)C(=O)OCC1(CO)C/C(=C/c2cccc(C(F)(F)F)c2)C(=O)O1 (racemic) | 9.4
CCCC(CCC)C(=O)OCC1(CO)C/C(=C/c2ccc(-c3ccc(C(F)(F)F)cc3)cc2)C(=O)O1 (racemic) | 40.6
CC(CC(=O)OCC1(CO)C/C(=C/c2cc(C(F)(F)F)cc(C(F)(F)F)c2)C(=O)O1)CC(C)(C)C (racemic) | 30.1
CC(CC(=O)OCC1(CO)C/C(=C/c2ccc(F)c(Cl)c2)C(=O)O1)CC(C)(C)C (racemic) | 22.4
CC(CC(=O)OCC1(CO)C/C(=C/c2ccc(Cl)c(F)c2)C(=O)O1)CC(C)(C)C (racemic) | 38.3
CC(CC(=O)OCC1(CO)C/C(=C/c2ccc(Br)cc2)C(=O)O1)CC(C)(C)C (racemic) | 27.3
CCCC(CCC)C(=O)OCC1(CO)C/C(=C/c2ccc(OC(F)(F)F)cc2)C(=O)O1 (racemic) | 16.4
CCCC(CCC)C(=O)OCC1(CO)C/C(=C/c2ccc(Cl)cc2)C(=O)O1 (racemic) | 13.1
CC(C)(C)CC(=O)OCC1(CO)C/C(=C/c2ccc(F)c(Br)c2)C(=O)O1 (racemic) | 19.3
CCC(C(=O)OCC1(CO)C/C(=C/c2ccc(Br)cc2)C(=O)O1)c1ccccc1 (racemic) | 33
CCC(C(=O)OCC1(CO)C/C(=C/c2ccc(F)c(Cl)c2)C(=O)O1)c1ccccc1 (racemic) | 31.9
CC(CC(=O)OCC1(CO)C/C(=C/c2ccc(F)c(Br)c2)C(=O)O1)CC(C)(C)C (racemic) | 17.4
CCC(C(=O)OCC1(CO)C/C(=C/c2ccc(F)cc2)C(=O)O1)c1ccccc1 (racemic) | 84.3
CCC(C(=O)OCC1(CO)C/C(=C/c2ccccc2C(F)(F)F)C(=O)O1)c1ccccc1 (racemic) | 59

SMILES | Ki [nM]
CCC(C(=O)OCC1(CO)C/C(=C/c2ccc(Cl)cc2)C(=O)O1)c1ccccc1 (racemic) | 47.6
CCC(C(=O)OCC1(CO)C/C(=C/c2cc(C(F)(F)F)cc(C(F)(F)F)c2)C(=O)O1)c1ccccc1 (racemic) | 52.9
CCC(C(=O)OCC1(CO)C/C(=C/c2ccc(C(F)(F)F)cc2)C(=O)O1)c1ccccc1 (racemic) | 41.7
CCC(C(=O)OCC1(CO)C/C(=C/c2ccc(OC(F)(F)F)cc2)C(=O)O1)c1ccccc1 (racemic) | 82.7
CCCCC(CC)C(=O)OCC1(CO)C/C(=C/c2ccc(F)c(Cl)c2)C(=O)O1 (racemic) | 11
O=C1OC(CO)(COC(=O)C(c2ccccc2)c2ccccc2)C/C1=C/c1ccc(C(F)(F)F)cc1 (racemic) | 52.4
CC(C)(C)C(=O)OCC1(CO)C/C(=C/c2ccccc2C(F)(F)F)C(=O)O1 (racemic) | 54.5
CC(C)(C)C(=O)OCC1(CO)C/C(=C/c2cccc(C(F)(F)F)c2)C(=O)O1 (racemic) | 28.1
CC(C)(C)C(=O)OCC1(CO)C/C(=C/c2cc(C(F)(F)F)cc(C(F)(F)F)c2)C(=O)O1 (racemic) | 39.8
CC(C)(C)C(=O)OCC1(CO)C/C(=C/c2ccc(OC(F)(F)F)cc2)C(=O)O1 (racemic) | 22.5
O=C1OC(CO)(COC(=O)C(c2ccccc2)c2ccccc2)C/C1=C/c1ccc(Br)cc1 (racemic) | 58.9
O=C1OC(CO)(COC(=O)C(c2ccccc2)c2ccccc2)C/C1=C/c1ccc(F)c(Cl)c1 (racemic) | 73
O=C1OC(CO)(COC(=O)C(c2ccccc2)c2ccccc2)C/C1=C/c1ccc(OC(F)(F)F)cc1 (racemic) | 97.6
O=C1OC(CO)(COC(=O)C(c2ccccc2)c2ccccc2)C/C1=C/c1ccccc1C(F)(F)F (racemic) | 133
O=C1OC(CO)(COC(=O)C(c2ccccc2)c2ccccc2)C/C1=C/c1cccc(C(F)(F)F)c1 (racemic) | 61.9
O=C1OC(CO)(COC(=O)C(c2ccccc2)c2ccccc2)C/C1=C/c1ccc(F)cc1 (racemic) | 81.8
O=C1OC(CO)(COC(=O)C(c2ccccc2)c2ccccc2)C/C1=C/c1ccc(Cl)c(F)c1 (racemic) | 90.7
CCC(C(=O)OCC1(CO)C/C(=C/c2ccc(F)c(Br)c2)C(=O)O1)c1ccccc1 (racemic) | 22.3
CC(C)C(=O)OCC1(CO)C/C(=C/c2ccc(F)c(Br)c2)C(=O)O1 (racemic) | 60.6
CC(C)C(=O)OCC1(CO)C/C(=C/c2ccc(Cl)cc2)C(=O)O1 (racemic) | 88.2
O=C1OC(CO)(COC(=O)C(c2ccccc2)c2ccccc2)C/C1=C/c1ccc(-c2ccc(C(F)(F)F)cc2)cc1 (racemic) | 111

SMILES | Ki [nM]
CC(C)(C)C(=O)OCC1(CO)C/C(=C/c2ccc(Cl)cc2)C(=O)O1 (racemic) | 29.4
CC(C)(C)CC(=O)OCC1(CO)C/C(=C/c2ccc(F)cc2)C(=O)O1 (racemic) | 108
CC(C)(C)CC(=O)OCC1(CO)C/C(=C/c2cccc(C(F)(F)F)c2)C(=O)O1 (racemic) | 23.2
CC(C)(C)CC(=O)OCC1(CO)C/C(=C/c2ccc(C(F)(F)F)cc2)C(=O)O1 (racemic) | 24.7
CC(C)C(=O)OCC1(CO)C/C(=C/c2ccc(Cl)c(F)c2)C(=O)O1 (racemic) | 87.6
CC(C)(C)CC(=O)OCC1(CO)C/C(=C/c2ccc(-c3ccc(C(F)(F)F)cc3)cc2)C(=O)O1 (racemic) | 37
CCCCC(CC)C(=O)OCC1(CO)C/C(=C/c2ccc(Br)cc2)C(=O)O1 (racemic) | 8.5
CCC(C(=O)OCC1(CO)C/C(=C/c2cccc(C(F)(F)F)c2)C(=O)O1)c1ccccc1 (racemic) | 30.2
CCC(C(=O)OCC1(CO)C/C(=C/c2ccc(Cl)c(F)c2)C(=O)O1)c1ccccc1 (racemic) | 45.1
CC(CC(=O)OCC1(CO)C/C(=C/c2ccccc2C(F)(F)F)C(=O)O1)CC(C)(C)C (racemic) | 33.3
CCCCCC/C=C1/CC(CO)(COC(=O)CCCCCC)OC1=O (racemic) | 37
CCCCC(CC)C(=O)OCC1(CO)C/C(=C/c2ccc(F)cc2)C(=O)O1 (racemic) | 15.1
CC(CC(=O)OCC1(CO)C/C(=C/c2ccc(Cl)cc2)C(=O)O1)CC(C)(C)C (racemic) | 16.8
CC(CC(=O)OCC1(CO)C/C(=C/c2ccc(OC(F)(F)F)cc2)C(=O)O1)CC(C)(C)C (racemic) | 20.4
CC(C)(C)C(=O)OCC1(CO)C/C(=C/c2ccc(C(F)(F)F)cc2)C(=O)O1 (racemic) | 36.3
O=C1OC(CO)(COC(=O)C(c2ccccc2)c2ccccc2)C/C1=C/c1cc(C(F)(F)F)cc(C(F)(F)F)c1 (racemic) | 79.5
O=C1OC(CO)(COC(=O)C(c2ccccc2)c2ccccc2)C/C1=C/c1ccc(Cl)cc1 (racemic) | 73.4
CC(C)(C)C(=O)OCC1(CO)C/C(=C/c2ccc(-c3ccc(C(F)(F)F)cc3)cc2)C(=O)O1 (racemic) | 27.2
O=C1OC(CO)(COC(=O)C(c2ccccc2)c2ccccc2)C/C1=C/c1ccc(F)c(Br)c1 (racemic) | 37.9
